In ChEMBL document CHEMBL1146097, “Catalytic site prediction and virtual screening of cytochrome P450 2D6 substrates by consideration of water and rescoring in automated docking” (J Med Chem, 2006):

Target: Cytochrome P450 2D6 (Homo sapiens, UniProt P10635)
Assay: Inhibition of human CYP2D6 expressed in Escherichia coli JM109
Type: ADME
In short: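 IC50 from inhibition of CYP2D6-catalysed MAMC O-demethylation; values are means of at least three independent experiments ± standard deviation.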

Chain of Cytochrome P450 2D6 (P10635 whole entry): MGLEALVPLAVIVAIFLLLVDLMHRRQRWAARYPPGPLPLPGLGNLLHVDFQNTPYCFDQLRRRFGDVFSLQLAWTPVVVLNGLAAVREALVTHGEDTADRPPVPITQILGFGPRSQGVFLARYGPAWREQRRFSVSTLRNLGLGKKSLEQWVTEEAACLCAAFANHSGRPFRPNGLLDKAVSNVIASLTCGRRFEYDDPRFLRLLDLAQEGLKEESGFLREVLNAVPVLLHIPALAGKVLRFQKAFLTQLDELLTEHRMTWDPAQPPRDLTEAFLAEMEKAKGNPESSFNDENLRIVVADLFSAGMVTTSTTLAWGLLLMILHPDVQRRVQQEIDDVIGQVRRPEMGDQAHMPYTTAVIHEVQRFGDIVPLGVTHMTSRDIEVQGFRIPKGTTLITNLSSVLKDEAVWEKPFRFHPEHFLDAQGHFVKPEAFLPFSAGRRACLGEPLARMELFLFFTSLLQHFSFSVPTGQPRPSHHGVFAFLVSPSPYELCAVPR

| Structure (SMILES) | IC50 [µM] |
| --- | --- |
| CC(Cc1ccccc1)NC1CC2c3ccccc3CCc3cccc1c32 (configuration not stated) | 0.15 |
| c1ccc(CCNCCC2c3ccccc3Sc3ccccc32)cc1 | 0.26 |
| CC1C2C=C(C=C3c4ccccc4CCc4ccccc43)CC1CC2 (configuration not stated) | 0.21 |
| Cc1ccc2c(c1)C(n1cccc1)c1cccnc1CC2 (configuration not stated) | 40 |
| CCCCCCCCCCCc1cccn1C1c2ccccc2CCc2ccccc21 | 5.8 |
| C[N+]1(C)C2CCC1CC(OC1c3ccccc3C=Cc3ccccc31)C2 (configuration not stated) | 60 |
| Nc1ccccc1-c1nc(N)c2ccccc2n1 | 169 |
| O=C1c2ccccc2C(O)C1C1c2ccccc2C=Cc2ccccc21 (configuration not stated) | 60 |
| CN(C)CCC1(O)c2ccccc2CCc2ccc3ccccc3c21 (configuration not stated) | 0.06 |
| Cn1ccnc1C(O)C=C(c1ccccc1)c1ccccc1 (configuration not stated) | 15 |
| CCC(=O)O/N=C1\c2ccccc2CCc2ncccc21 | > 400 |
| C(=C1c2ccccc2CCc2ccccc21)c1ccccc1 | > 200 |
| CCc1ccccc1C1(Br)C(=O)c2ccccc2C1=O | 83 |
| Fc1ccc(C(OCCN2CCC(CCCc3ccccc3)CC2)c2ccc(F)cc2)cc1 | 1.21 |
| Oc1ccccc1/C=N/c1ccccc1 [2-((PHENYLIMINO)METHYL)PHENOL] | > 1000 |
| COc1ccc2c(c1)[C@]13CCCC[C@@H]1[C@H](C2)N(C)CC3 [DEXTROMETHORPHAN] | 3.4 |
| CCC(c1ccccc1)c1c(O)c2ccccc2oc1=O (configuration not stated) [PHENPROCOUMON] | 528 |
